# Laboratory results from ChEMBL document CHEMBL5303300, “EUbOPEN Chemogenomics Library - Multiplex” (2023).
# Where “and” joins values, the source holds several entries; their conditions need not be identical. Identical values can stand only once.
# Tested on: HEK-293T
# Assay: Multiplex assay against HEK293T
# Assay type: toxicity, cell-based
# Details: human, number of replicates 2
# In short: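 Four dyes were applied at seeding to live cells: Hoechst33342, BioTracker Green Microtubule Cytoskeleton Dye, MitoTracker Red and Annexin V Alexa Fluor 680. Imaging after compound addition used a CQ1 microscope at 37°C and 5% CO2. CellPathfinder machine-learning gating then sorted cells into Hoechst high-intensity objects or normal cells, normal cells into healthy, pyknosed or fragmented nuclei, and pyknosed cells into mitotic or apoptotic, with tubulin, mitochondrial-mass and membrane-permeability phenotypes given as per cents of healthy-nucleus cells.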
# [1] = 12 h, 1 µM, compound concentration 1 uM
# [2] = 12 h, 10 µM, compound concentration 10 uM
# [3] = 24 h, 1 µM, compound concentration 1 uM
# [4] = 24 h, 10 µM, compound concentration 10 uM
# [5] = 48 h, 1 µM, compound concentration 1 uM
# [6] = 48 h, 10 µM, compound concentration 10 uM
compound,measurement,setting,value
CCn1ccc(Nc2ncc3c(n2)-c2c(nn(C)c2-c2ccc(-c4cnn(C)c4)cc2Cl)CC3)n1,Population Apoptotic (%),[1],31% and 47%
same,Population Fragmented Nuclei (%),[1],3%
same,Population Healthy Nuclei (%),[1],87% and 84%
same,Population Hoechst High Intensity Objects (%),[1],14% and 10%
same,Population Membrane Permeable-Phenotype (%),[1],1% and 0%
same,Population Mitochondria Different-Phenotype (%),[1],44% and 42%
same,Population Mitotic Cells (%),[1],68% and 52%
same,Population Normal (%),[1],85% and 89%
same,Population Pyknosed Nuclei (%),[1],8% and 12%
same,Population Tubulin-Different-Phenotype (%),[1],84% and 81%
same,Total Cell Count,[1],429 and 424
same,Population Apoptotic (%),[2],76% and 63%
same,Population Fragmented Nuclei (%),[2],4% and 9%
same,Population Healthy Nuclei (%),[2],86% and 80%
same,Population Hoechst High Intensity Objects (%),[2],11%
same,Population Membrane Permeable-Phenotype (%),[2],3% and 0%
same,Population Mitochondria Different-Phenotype (%),[2],58% and 68%
same,Population Mitotic Cells (%),[2],24% and 36%
same,Population Normal (%),[2],88%
same,Population Pyknosed Nuclei (%),[2],8% and 10%
same,Population Tubulin-Different-Phenotype (%),[2],92% and 94%
same,Total Cell Count,[2],332 and 321
same,Population Apoptotic (%),[3],26% and 62%
same,Population Fragmented Nuclei (%),[3],5%
same,Population Healthy Nuclei (%),[3],87% and 85%
same,Population Hoechst High Intensity Objects (%),[3],13% and 15%
same,Population Membrane Permeable-Phenotype (%),[3],1%
same,Population Mitochondria Different-Phenotype (%),[3],40% and 28%
same,Population Mitotic Cells (%),[3],73% and 37%
same,Population Normal (%),[3],86% and 84%
same,Population Pyknosed Nuclei (%),[3],7% and 9%
same,Population Tubulin-Different-Phenotype (%),[3],80% and 69%
same,Total Cell Count,[3],473 and 512
same,Population Apoptotic (%),[4],72% and 81%
same,Population Fragmented Nuclei (%),[4],4% and 11%
same,Population Healthy Nuclei (%),[4],89% and 80%
same,Population Hoechst High Intensity Objects (%),[4],15% and 18%
same,Population Membrane Permeable-Phenotype (%),[4],0% and 1%
same,Population Mitochondria Different-Phenotype (%),[4],34% and 45%
same,Population Mitotic Cells (%),[4],27% and 18%
same,Population Normal (%),[4],84% and 81%
same,Population Pyknosed Nuclei (%),[4],5% and 8%
same,Population Tubulin-Different-Phenotype (%),[4],80%
same,Total Cell Count,[4],438 and 393
same,Population Apoptotic (%),[5],52% and 61%
same,Population Fragmented Nuclei (%),[5],13% and 10%
same,Population Healthy Nuclei (%),[5],83% and 85%
same,Population Hoechst High Intensity Objects (%),[5],20%
same,Population Membrane Permeable-Phenotype (%),[5],4% and 2%
same,Population Mitochondria Different-Phenotype (%),[5],7% and 12%
same,Population Mitotic Cells (%),[5],47% and 38%
same,Population Normal (%),[5],79%
same,Population Pyknosed Nuclei (%),[5],2% and 3%
same,Population Tubulin-Different-Phenotype (%),[5],60% and 59%
same,Total Cell Count,[5],930 and 827
same,Population Apoptotic (%),[6],41% and 52%
same,Population Fragmented Nuclei (%),[6],11% and 14%
same,Population Healthy Nuclei (%),[6],85% and 82%
same,Population Hoechst High Intensity Objects (%),[6],14% and 18%
same,Population Membrane Permeable-Phenotype (%),[6],2% and 0%
same,Population Mitochondria Different-Phenotype (%),[6],11% and 15%
same,Population Mitotic Cells (%),[6],58% and 47%
same,Population Normal (%),[6],85% and 81%
same,Population Pyknosed Nuclei (%),[6],2% and 3%
same,Population Tubulin-Different-Phenotype (%),[6],65% and 63%
same,Total Cell Count,[6],674 and 549
